Results published in ChEMBL document CHEMBL3627607, “A Novel Pyrazolopyridine with in Vivo Activity in Plasmodium berghei- and Plasmodium falciparum-Infected Mouse Models from Structure-Activity Relationship Studies around the Core of Recently Identified Antimalarial Imidazopyridazines” (J Med Chem, 2015).
Activity calls are given as the source filed them. The calls are words filed in the database; no cut-off is given here.

What was measured:
Plasmodium falciparum [1] = assay: Antiplasmodial activity against multidrug resistant Plasmodium falciparum K1 infected in human erythrocytes after 48 hrs by [3H]-hypoxanthine incorporation assay; format: functional, organism-based
Plasmodium falciparum [2] = assay: Antiplasmodial activity against drug sensitive Plasmodium falciparum NF54 infected in human erythrocytes after 48 hrs by [3H]-hypoxanthine incorporation assay; format: functional, organism-based
Liver microsome [3] = assay: Metabolic stability of the compound in human liver microsomes assessed as compound remaining at 0.1 uM after 30 mins by LC-MS/MS analysis; format: ADME; conditions: 0.5 h
Liver microsome [4] = assay: Metabolic stability of the compound in rat liver microsomes assessed as compound remaining at 0.1 uM after 30 mins by LC-MS/MS analysis; format: ADME; conditions: 0.5 h
[5] = Metabolic stability of the compound in mouse liver microsomes assessed as compound remaining at 0.1 uM after 30 mins by LC-MS/MS analysis; format: ADME; conditions: 0.5 h
Plasmodium berghei [6] = assay: Antiplasmodial activity against Plasmodium berghei ANKA expressing GFP infected in mouse assessed as reduction of parasitemia level at 50 mg/kg, po qd for 4 days measured on day 4 post last dose by flow cytometric analysis relative to control; format: functional; design: scale not given: the % may be the effect or the level left
How it was run: (§1)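 Mice (n = 3) infected with GFP-transfected P. berghei ANKA. Test agents were suspended in HPMC vehicle (0.5% w/v hydroxypropylmethylcellulose, 0.5% v/v benzyl alcohol, 0.4% v/v Tween 80, 0.9% w/v NaCl in water). Dosed orally at 4, 24, 48 and 72 h post-infection. Parasitemia read by flow cytometry on day 4 (96 h), detection limit 0.1%. Activity = control-minus-treated mean % parasitemia, relative to control.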

Plasmodium berghei [7] = assay: Antiplasmodial activity against Plasmodium berghei ANKA expressing GFP infected in mouse assessed as means survival days at 50 mg/kg, po qd for 4 days; format: functional
How it was run: (§2)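 Mice (n = 3) infected with GFP-transfected P. berghei ANKA. Compounds dissolved or suspended in HPMC vehicle (0.5% w/v hydroxypropylmethylcellulose, 0.5% v/v benzyl alcohol, 0.4% v/v Tween 80, 0.9% w/v NaCl in water). Dosed orally 4, 24, 48 and 72 h after infection. Parasitemia read by flow cytometry (detection limit 0.1%). Survival recorded as mean survival time in days.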

[8] = Drug level in mouse blood at 50 mg/kg, po after 1 hr; format: ADME, organism-based; conditions: read-out: Drug uptake
How it was run: (§3)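 Snapshot whole-blood levels of parent and its sulfone metabolite at 1, 4 and 24 h after the first 50 mg/kg oral dose. Samples came from the P. berghei-infected efficacy mice, dosed in HPMC suspension vehicle.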

[9] = Drug level in mouse blood at 50 mg/kg, po after 4 hrs; format: ADME, organism-based; conditions: read-out: Drug uptake; how it was run: as §3
[10] = (§4) Drug level in mouse blood at 50 mg/kg, po after 24 hrs; format: ADME, organism-based; conditions: blood, read-out: Drug uptake; how it was run: as §3
[11] = Half life in rat at 20 mg/kg, po; format: ADME, organism-based; conditions: in vivo
[12] = Oral bioavailability in rat at 20 mg/kg; format: ADME, organism-based; conditions: in vivo
[13] = Half life in rat at 5 mg/kg, iv; format: ADME, organism-based; conditions: in vivo
[14] = Plasma clearance in rat at 5 mg/kg, iv; format: ADME, organism-based
[15] = Volume of distribution in rat at 5 mg/kg, iv; format: ADME, organism-based; conditions: in vivo
Plasmodium berghei [16] = assay: Antiplasmodial activity against sporozoite stage of Plasmodium berghei expressing luciferase infected in human HepG2-A16-CD81EGFP cells preincubated with cells for 18 hrs followed by protozoal infection measured after 48 hrs by bioluminescence assay; format: functional, organism-based
How it was run: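 HepG2 cells were pretreated 18 h with compound, then infected with freshly dissected luciferase-expressing P. berghei sporozoites. After a further 48 h with compound, viability of exoerythrocytic forms and of HepG2 host cells was read by bioluminescence.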

Plasmodium berghei [17] = assay: Antiplasmodial activity against Plasmodium berghei ANKA expressing GFP infected in mouse assessed as reduction of parasitemia level at 30 mg/kg, po qd for 4 days; format: functional; design: scale not given: the % may be the effect or the level left
Plasmodium berghei [18] = assay: Antiplasmodial activity against Plasmodium berghei ANKA expressing GFP infected in mouse assessed as means survival days at 30 mg/kg, po qd for 4 days; format: functional
Plasmodium falciparum [19] = assay: Antiplasmodial activity against Plasmodium falciparum 3D7 infected in po dosed non-myelodepleted NOD-SCID IL2Rgammanull mouse engrafted with human erythrocytes assessed as reduction of parasitemia level administered qd for 4 days; format: functional; conditions: 3D7, po, 96 h
How it was run: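 P. falciparum-infected engrafted NSG mice were dosed orally once daily for four consecutive days. Blood parasitemia was monitored, and a 90% effective dose was derived along with the blood exposure at that dose.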

[20] = Solubility of the compound in 0.01M HCl at pH 2 by Nephelometric analysis; format: physicochemical; conditions: buffer
[21] = Selectivity index, ratio of IC50 for CHO cells to IC50 for multidrug resistant Plasmodium falciparum K1; format: toxicity, cell-based; conditions: hamster, read-out: Ratio IC50
[22] = Selectivity index, ratio of IC50 for CHO cells to IC50 for Plasmodium falciparum NF54; format: toxicity, cell-based; conditions: hamster, read-out: Ratio IC50
[23] = Selectivity index, ratio of IC50 for African green monkey VERO cells to IC50 for multidrug resistant Plasmodium falciparum K1; format: toxicity, cell-based; conditions: read-out: Ratio IC50
[24] = Selectivity index, ratio of IC50 for African green monkey VERO cells to IC50 for Plasmodium falciparum NF54; format: toxicity, cell-based; conditions: read-out: Ratio IC50
[25] = target: Voltage-gated inwardly rectifying potassium channel KCNH2 (Homo sapiens, UniProt Q12809); assay: Inhibition of human ERG potassium channel by ionworks patch-clamp electrophysiology assay
Voltage-gated inwardly rectifying potassium channel KCNH2, sequence (Q12809 whole entry): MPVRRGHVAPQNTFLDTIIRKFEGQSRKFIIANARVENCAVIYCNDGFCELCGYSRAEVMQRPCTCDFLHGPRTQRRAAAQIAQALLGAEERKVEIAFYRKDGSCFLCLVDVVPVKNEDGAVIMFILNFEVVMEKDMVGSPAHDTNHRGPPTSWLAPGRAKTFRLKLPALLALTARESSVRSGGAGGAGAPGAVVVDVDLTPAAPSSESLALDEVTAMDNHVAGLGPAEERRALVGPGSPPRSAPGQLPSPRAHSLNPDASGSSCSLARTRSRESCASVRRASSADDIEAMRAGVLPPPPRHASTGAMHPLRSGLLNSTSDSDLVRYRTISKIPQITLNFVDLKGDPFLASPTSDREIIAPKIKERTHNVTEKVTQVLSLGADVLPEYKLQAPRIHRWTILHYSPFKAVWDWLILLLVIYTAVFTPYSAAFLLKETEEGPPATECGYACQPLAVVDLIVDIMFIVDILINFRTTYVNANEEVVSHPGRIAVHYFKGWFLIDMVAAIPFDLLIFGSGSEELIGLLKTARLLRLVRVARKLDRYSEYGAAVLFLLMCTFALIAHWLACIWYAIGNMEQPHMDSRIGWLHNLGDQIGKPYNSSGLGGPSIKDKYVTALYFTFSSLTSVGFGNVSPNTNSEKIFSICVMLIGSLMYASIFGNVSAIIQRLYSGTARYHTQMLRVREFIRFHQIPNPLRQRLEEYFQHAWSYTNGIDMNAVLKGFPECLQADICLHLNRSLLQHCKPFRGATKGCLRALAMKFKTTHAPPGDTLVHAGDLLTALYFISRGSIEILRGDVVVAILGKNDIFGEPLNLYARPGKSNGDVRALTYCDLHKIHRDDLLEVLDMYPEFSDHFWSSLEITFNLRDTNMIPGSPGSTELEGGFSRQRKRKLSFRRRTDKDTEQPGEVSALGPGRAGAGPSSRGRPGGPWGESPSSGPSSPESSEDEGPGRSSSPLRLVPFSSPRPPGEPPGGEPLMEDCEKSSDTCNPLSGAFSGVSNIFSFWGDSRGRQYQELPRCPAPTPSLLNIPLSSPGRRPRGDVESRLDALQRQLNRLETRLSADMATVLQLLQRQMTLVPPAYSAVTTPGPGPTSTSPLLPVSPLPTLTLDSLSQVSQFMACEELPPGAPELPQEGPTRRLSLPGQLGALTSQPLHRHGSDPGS

Blood = assay: as §4; format: ADME, organism-based; conditions: in vivo, 24 h, BLD = below limit of detection; how it was run: as §3
Plasmodium berghei [26] = assay: Antiplasmodial activity against Plasmodium berghei ANKA expressing GFP infected in mouse assessed as mouse cured from disease at 50 mg/kg, po qd for 4 days; format: functional, organism-based
Plasmodium berghei [27] = assay: Antiplasmodial activity against Plasmodium berghei ANKA expressing GFP infected in mouse assessed as reduction of parasitemia level at 10 mg/kg, po qd for 4 days measured on day 4 post last dose by flow cytometric analysis relative to control; format: functional; design: scale not given: the % may be the effect or the level left; how it was run: as §1
Plasmodium berghei [28] = assay: Antiplasmodial activity against Plasmodium berghei ANKA expressing GFP infected in mouse assessed as means survival days at 10 mg/kg, po qd for 4 days; format: functional; how it was run: as §2
Plasmodium berghei [29] = assay: Antiplasmodial activity against Plasmodium berghei ANKA expressing GFP infected in mouse assessed as reduction of parasitemia level at 3 mg/kg, po qd for 4 days measured on day 4 post last dose by flow cytometric analysis relative to control; format: functional; design: scale not given: the % may be the effect or the level left; how it was run: as §1
Plasmodium berghei [30] = assay: Antiplasmodial activity against Plasmodium berghei ANKA expressing GFP infected in mouse assessed as means survival days at 3 mg/kg, po qd for 4 days; format: functional; how it was run: as §2
[31] = Half life in rat at 15 mg/kg, po; format: ADME, organism-based; conditions: in vivo
[32] = Oral bioavailability in rat at 15 mg/kg; format: ADME, organism-based; conditions: in vivo

Structure (SMILES)	IC50 (Plasmodium falciparum [1])	IC50 (Plasmodium falciparum [2])	Stability (Liver microsome [3])	Stability (Liver microsome [4])	Stability [5]	Activity (Plasmodium berghei [6])	MSD (Plasmodium berghei [7])	further results
CS(=O)(=O)c1ccc(-c2cnn3ccc(-c4cccc(S(=O)(=O)C5CC5)c4)nc23)cc1	0.37 nM	0.42 nM	Stable	Stable	Stable	86%	7 days	concentration at 1 h [8]: 169 nM; concentration at 4 h [9]: 145 nM; concentration at 24 h [10]: < 10 nM; half-life [11]: 468 min; bioavailability [12]: 1%; half-life [13]: 168 min; clearance [14]: 1.1 mL/min/kg; Vd [15]: 0.3 L/kg; IC50 (Plasmodium berghei [16]): 0.61 nM
C[C@H]1[C@H](OC(=O)CCC(=O)O)O[C@@H]2O[C@@]3(C)CC[C@H]4[C@H](C)CC[C@@H]1[C@@]24OO3 [ARTESUNATE]	4 nM	3 nM						Activity (Plasmodium berghei [17]): 99%; MSD (Plasmodium berghei [18]): 10 days; ED90 (Plasmodium falciparum [19]): 11.1 mg/kg
CS(=O)(=O)c1ccc(-c2cnc3cnc(-c4cccc(S(C)(=O)=O)c4)cn23)cc1		877 nM	Stable	Stable	Stable			solubility [20]: soluble
CS(=O)(=O)c1ccc(-c2cnc3ccc(-c4cccc(S(=O)(=O)C5CC5)c4)nn23)cc1			Stable	Stable	Stable			
CS(=O)(=O)c1ccc(-c2cnc3ccc(-c4cccc(S(C)(=O)=O)c4)nn23)cc1			Stable	Stable	Stable	99.8%	7 days	selectivity ratio [21]: > 1000; selectivity ratio [22]: > 1000; selectivity ratio [23]: > 1000; selectivity ratio [24]: > 1000; IC50 [25]: 0.9 µM; IC50 (Plasmodium berghei [16]): 4.1 nM
CS(=O)(=O)c1ccc(-c2cnn3c2NC(c2cccc(C(F)(F)F)c2)CC3)cc1 (stereo unspecified)		< 100 nM						
CS(=O)(=O)c1ccc(-c2nnc3ccc(-c4cccc(S(C)(=O)=O)c4)nn23)cc1		> 2340 nM						
CCc1nc(N)nc(N)c1-c1ccc(Cl)cc1 [PYRIMETHAMINE]								ED90 (Plasmodium falciparum [19]): 0.9 mg/kg
CS(=O)(=O)c1ccc(-c2cnn3c2NC(c2cccc(S(=O)(=O)C4CC4)c2)CC3)cc1 (stereo unspecified)	46 nM	44 nM	Stable	Stable	Stable	78%	7 days	selectivity ratio [21]: > 1000; selectivity ratio [22]: > 1000; selectivity ratio [23]: > 1000; selectivity ratio [24]: > 1000; solubility [20]: soluble; concentration at 1 h [8]: 456 nM; concentration at 4 h [9]: 177 nM; Drug uptake (Blood): BLD
O[C@@H](c1cc(C(F)(F)F)nc2c(C(F)(F)F)cccc12)[C@H]1CCCCN1 (relative stereo) [(S,R)-MEFLOQUINE]								Activity (Plasmodium berghei [17]): 99.9%; MSD (Plasmodium berghei [18]): 29 days; ED90 (Plasmodium falciparum [19]): 7.7 mg/kg
C[S+]([O-])c1ccc(-c2cnc3ccc(-c4cccc(S(=O)(=O)C5CC5)c4)nn23)cc1 (stereo unspecified)			Stable	Stable	Stable	99.8%	>30 days	Activity (Plasmodium berghei [26]): Active; Activity (Plasmodium berghei [27]): 99.6%; MSD (Plasmodium berghei [28]): 8 days; Activity (Plasmodium berghei [29]): 98%; MSD (Plasmodium berghei [30]): 7 days
CS(=O)(=O)c1ccc(-c2nnc3ccc(-c4cccc(S(C)(=O)=O)c4)cn23)cc1	> 1000 nM	> 1000 nM						
CS(=O)(=O)c1ccc(-c2cnc3ccc(-c4cccc(S(=O)(=O)C5CC5)c4)cn23)cc1	38 nM	46 nM	Stable	Stable	Stable	99.5%	10 days	selectivity ratio [21]: 700; selectivity ratio [22]: 700; selectivity ratio [23]: 700; selectivity ratio [24]: 700; half-life [11]: 234 min; bioavailability [12]: 51%; half-life [13]: 180 min; clearance [14]: 8.7 mL/min/kg; Vd [15]: 2.3 L/kg
CS(=O)(=O)c1ccc(-c2cnc3ccc(-c4cccc(C(F)(F)F)c4)nn23)cc1	46 nM	60 nM	Stable	Stable	Stable	99.8%	>30 days	Activity (Plasmodium berghei [26]): Active; Activity (Plasmodium berghei [27]): 70%; MSD (Plasmodium berghei [28]): 7 days; Activity (Plasmodium berghei [29]): <40%; MSD (Plasmodium berghei [30]): 4 days
CS(=O)(=O)c1ccc(-c2cnn3ccc(-c4cccc(S(C)(=O)=O)c4)cc23)cc1		8 nM	Stable	Stable	Stable	60%	4 days	selectivity ratio [21]: > 1000; selectivity ratio [22]: > 1000; selectivity ratio [23]: > 1000; selectivity ratio [24]: > 1000; IC50 [25]: > 33 µM; concentration at 1 h [8]: 7600 nM; concentration at 4 h [9]: 486 nM; concentration at 24 h [10]: 290 nM; half-life [13]: 246 min; clearance [14]: 13.9 mL/min/kg; Vd [15]: 4.8 L/kg; half-life [31]: 156 min; bioavailability [32]: 1%; IC50 (Plasmodium berghei [16]): 6.6 nM
CS(=O)(=O)c1ccc(-c2cnn3ccc(-c4cccc(C(F)(F)F)c4)nc23)cc1	43 nM	48 nM	Stable	Stable	Stable			
CS(=O)(=O)c1ccc(-c2cnc3ncc(-c4cccc(S(C)(=O)=O)c4)cn23)cc1	> 1000 nM	> 1000 nM						
CCN(CC)CCCC(C)Nc1ccnc2cc(Cl)ccc12 (stereo unspecified) [CHLOROQUINE]								ED90 (Plasmodium falciparum [19]): 4.3 mg/kg
CS(=O)(=O)c1ccc(-c2nnc3ccc(-c4cccc(C(F)(F)F)c4)cn23)cc1	> 1000 nM	> 1000 nM						
CS(=O)(=O)c1ccc(-c2cnn3ccc(-c4cccc(C(F)(F)F)c4)cc23)cc1		98 nM	Stable	Stable	Stable			
CS(=O)(=O)c1ccc(-c2cnn3ccc(-c4cccc(S(C)(=O)=O)c4)nc23)cc1	2.2 nM	2.6 nM	Stable	Stable	Stable			
CS(=O)(=O)c1ccc(-c2cnc3ccc(-c4cccc(S(C)(=O)=O)c4)cn23)cc1	113 nM	150 nM	Stable	Stable	Stable			IC50 [25]: 4.8 µM
